Data set [1] is described as follows: Antiproliferative activity against CHO cells measured after 72 hrs by CellTiter-Glo or CCK8 assay. The format is cell-based, Cricetulus griseus. The note with it: chinese hamster. A digest of the protocol:
(§1)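 Cells at 1 to 2.5×10^4 cells/mL were incubated with a range of compound concentrations for 72 h. Viability was read by CellTiter-Glo luminescence or CCK-8 absorbance (450/655 nm) and normalized to DMSO control. GI50 came from curve fitting, with triplicate testing.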
For orientation: ATP-based viability assays read luminescence as a measure of living cells.

Data set [2] can be described thus: Antiproliferative activity against human HL60 cells measured after 72 hrs by CellTiter-Glo or CCK8 assay. The format is functional. Conditions: HL-60, 72 h. In a few lines:
as §1

Data set [3] has as its target Tyrosine-protein kinase Blk (Homo sapiens, UniProt P51451). Put plainly: Inhibition of Tel-fused BLK (unknown origin) expressed in BAF3 cells assessed as growth inhibition measured after 72 hrs by CellTiter-Glo or CCK8 assay. The format is cell-based. A digest of the protocol:
(§2)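 BaF3 lines were made by retroviral transduction with kinase-fusion MSCV vectors packaged in HEK293T cells. Cells were selected with puromycin for 48 h, then selected again without IL-3 so growth depends on the introduced kinase. […] They were seeded at 1 to 2.5×10^4 cells/mL with compound dilutions and incubated 72 h. Viability was read by CellTiter-Glo luminescence or CCK-8 absorbance (450/655 nm), normalized to DMSO control; GI50 was curve-fitted from triplicate tests.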

Data set [4] deals with Epithelial discoidin domain-containing receptor 1 (Homo sapiens, UniProt Q08345). Put plainly: Inhibition of human GST-tagged DDR1 cytoplasmic domain expressed in baculovirus expression system assessed as residual activity at 1 uM by KINOMEscan binding assay relative to control.
A short description of data set [5]: Antiproliferative activity against human MEG01 cells measured after 72 hrs by CellTiter-Glo or CCK8 assay. The format is functional. Conditions: MEG-01, 72 h.
Data set [6] is described as follows: Antiproliferative activity against human MOLM14 cells measured after 72 hrs by CellTiter-Glo or CCK8 assay. The format is functional. Conditions: MOLM-14, 72 h. A digest of the protocol: as §1
A short description of data set [7]: Growth inhibition of mouse BAF3 cells measured after 72 hrs by CellTiter-Glo or CCK8 assay. The format is cell-based. A digest of the protocol: as §1
Data set [8] can be described thus: Antiproliferative activity against human GIST882 cells measured after 72 hrs by CellTiter-Glo or CCK8 assay. The format is functional. The note with it: GIST882, 72 h. In a few lines:
as §1

Data set [9] deals with T1, Discoidin domain-containing receptor 2 (Homo sapiens) (UniProt Q16832).
T1 sequence (whole entry): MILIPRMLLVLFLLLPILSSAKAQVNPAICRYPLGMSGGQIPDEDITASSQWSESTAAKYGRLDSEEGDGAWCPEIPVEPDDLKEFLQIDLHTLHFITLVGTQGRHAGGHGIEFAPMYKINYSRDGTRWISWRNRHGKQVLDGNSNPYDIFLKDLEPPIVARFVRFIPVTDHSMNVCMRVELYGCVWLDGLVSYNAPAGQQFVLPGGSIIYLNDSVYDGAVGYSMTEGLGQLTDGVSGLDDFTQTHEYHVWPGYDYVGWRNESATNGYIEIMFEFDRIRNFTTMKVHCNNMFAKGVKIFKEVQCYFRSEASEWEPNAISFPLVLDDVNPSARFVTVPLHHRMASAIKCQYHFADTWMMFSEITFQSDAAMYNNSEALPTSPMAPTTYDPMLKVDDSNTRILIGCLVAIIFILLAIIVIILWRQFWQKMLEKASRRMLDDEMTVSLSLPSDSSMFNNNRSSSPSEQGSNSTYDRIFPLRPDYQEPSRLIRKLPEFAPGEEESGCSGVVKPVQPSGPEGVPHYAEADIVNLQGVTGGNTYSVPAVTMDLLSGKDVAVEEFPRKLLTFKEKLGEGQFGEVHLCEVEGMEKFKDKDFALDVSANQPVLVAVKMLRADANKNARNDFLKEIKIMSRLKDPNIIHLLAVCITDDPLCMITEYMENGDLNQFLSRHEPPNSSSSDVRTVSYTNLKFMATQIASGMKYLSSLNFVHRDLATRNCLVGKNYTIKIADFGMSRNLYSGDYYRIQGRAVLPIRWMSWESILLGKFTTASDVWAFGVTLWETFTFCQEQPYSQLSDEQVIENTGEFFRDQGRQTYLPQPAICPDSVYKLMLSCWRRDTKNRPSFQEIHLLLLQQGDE
Put plainly: Inhibition of BCR-fused DDR2 (unknown origin) expressed in BAF3 cells assessed as growth inhibition measured after 72 hrs by CellTiter-Glo or CCK8 assay. The format is cell-based. In a few lines: as §2

Data set [10] addresses Vascular endothelial growth factor receptor 2 (Homo sapiens) (UniProt P35968). In words: Inhibition of Tel-fused VEGFR2 (unknown origin) expressed in BAF3 cells assessed as growth inhibition measured after 72 hrs by CellTiter-Glo or CCK8 assay. The format is cell-based. In a few lines: as §2
Data set [11] in a line: Antiproliferative activity against human MV4-11 cells measured after 72 hrs by CellTiter-Glo or CCK8 assay. The note with it: MV4-11, 72 h. It counts as functional. In a few lines:
as §1

The nature of data set [12]: Antiproliferative activity against human GISTT1 cells measured after 72 hrs by CellTiter-Glo or CCK8 assay. Conditions: GISTT1, 72 h. It counts as functional. In a few lines:
as §1

A short description of data set [13]: Anticancer activity against human K562 cells xenografted in nu/nu mouse assessed as tumor growth inhibition at 100 mg/kg administered daily via oral gavage measured 28 days post compound treatment relative to vehicle-treated control. Conditions: 672 h, read-out: TGI. It counts as functional. A digest of the protocol: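 Female nu/nu mice received ten million K562 cells subcutaneously in the right flank, in PBS mixed 1:1 with Matrigel. Daily oral gavage began at 200-400 mm³ tumor size, with 4 or 5 mice per group. Dosing was 25, 50 or 100 mg/kg/d or vehicle (0.5% methylcellulose/0.4% Tween80) for 28 days. Body weight and tumor size were normalized to initial values, and final tumor weight was recorded. Data are mean ± SEM.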
(In general: A xenograft is tissue or cells of one species grown in another, often human tumour cells in immunodeficient mice.)

Data set [14] can be described thus: Antiproliferative activity against human Rec1 cells measured after 72 hrs by CellTiter-Glo or CCK8 assay. Conditions: Rec1, 72 h. The format is functional. A digest of the protocol: as §1
Data set [15] can be described thus: Antiproliferative activity against human U937 cells measured after 72 hrs by CellTiter-Glo or CCK8 assay. The note with it: U-937, 72 h. It counts as functional. A digest of the protocol:
as §1

A short description of data set [16]: Antiproliferative activity against human GIST48B cells measured after 72 hrs by CellTiter-Glo or CCK8 assay. The format is functional. In a few lines:
as §1

A short description of data set [17]: AUC (0 to t) in Sprague-Dawley rat at 1 mg/kg, iv. The format is ADME, organism-based. The note with it: in vivo. In a few lines: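 Male Sprague-Dawley rats aged six to eight weeks were fasted overnight and then dosed iv or orally. Blood (~0.2 mL) was drawn from the jugular vein into heparin and kept on ice. Sampling was at 1 min to 8 h for iv and 5 min to 24 h for oral. Plasma was separated by centrifugation at 2-8 °C and stored at -80 °C until analysis.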

Data set [18] in a line: Cell cycle arrest in human GISTT1 cells assessed as accumulation at G0/G1 phase at 1 uM after 24 hrs by propidium iodide/RNase staining based flow cytometry. It counts as functional. In a few lines:
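Cells were exposed to serially diluted compound, then fixed in cold 70% ethanol overnight at -20 °C. They were stained with PI/RNase buffer for DNA-content cell-cycle analysis.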

We go through two molecules from ChEMBL document CHEMBL3877303 (J Med Chem, 2017).

The GI50 is the concentration giving 50% growth inhibition. As a reminder, the AUC(0-t) is exposure summed from dosing to a finite time, without extrapolation to infinity. Higher therefore signals more exposure.

Activity calls are given as the source filed them. No cut-off for these calls is given here.

Sequence of Tyrosine-protein kinase Blk (P51451 2-505 limits assumed): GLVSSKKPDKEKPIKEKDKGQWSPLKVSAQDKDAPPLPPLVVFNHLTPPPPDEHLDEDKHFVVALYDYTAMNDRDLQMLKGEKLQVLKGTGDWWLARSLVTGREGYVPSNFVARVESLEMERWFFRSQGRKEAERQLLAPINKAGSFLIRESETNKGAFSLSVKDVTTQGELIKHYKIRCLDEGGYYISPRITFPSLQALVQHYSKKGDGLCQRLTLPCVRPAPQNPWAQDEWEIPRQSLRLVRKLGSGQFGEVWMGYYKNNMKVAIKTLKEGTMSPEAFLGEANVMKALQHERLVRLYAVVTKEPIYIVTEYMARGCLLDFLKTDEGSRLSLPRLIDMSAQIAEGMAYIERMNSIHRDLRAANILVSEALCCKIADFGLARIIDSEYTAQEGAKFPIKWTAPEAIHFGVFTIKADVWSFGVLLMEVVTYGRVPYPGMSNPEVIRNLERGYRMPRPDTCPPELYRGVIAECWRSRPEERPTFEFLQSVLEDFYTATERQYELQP
Sequence of Vascular endothelial growth factor receptor 2 (Homo sapiens) (P35968 whole entry, the tested form may be a part): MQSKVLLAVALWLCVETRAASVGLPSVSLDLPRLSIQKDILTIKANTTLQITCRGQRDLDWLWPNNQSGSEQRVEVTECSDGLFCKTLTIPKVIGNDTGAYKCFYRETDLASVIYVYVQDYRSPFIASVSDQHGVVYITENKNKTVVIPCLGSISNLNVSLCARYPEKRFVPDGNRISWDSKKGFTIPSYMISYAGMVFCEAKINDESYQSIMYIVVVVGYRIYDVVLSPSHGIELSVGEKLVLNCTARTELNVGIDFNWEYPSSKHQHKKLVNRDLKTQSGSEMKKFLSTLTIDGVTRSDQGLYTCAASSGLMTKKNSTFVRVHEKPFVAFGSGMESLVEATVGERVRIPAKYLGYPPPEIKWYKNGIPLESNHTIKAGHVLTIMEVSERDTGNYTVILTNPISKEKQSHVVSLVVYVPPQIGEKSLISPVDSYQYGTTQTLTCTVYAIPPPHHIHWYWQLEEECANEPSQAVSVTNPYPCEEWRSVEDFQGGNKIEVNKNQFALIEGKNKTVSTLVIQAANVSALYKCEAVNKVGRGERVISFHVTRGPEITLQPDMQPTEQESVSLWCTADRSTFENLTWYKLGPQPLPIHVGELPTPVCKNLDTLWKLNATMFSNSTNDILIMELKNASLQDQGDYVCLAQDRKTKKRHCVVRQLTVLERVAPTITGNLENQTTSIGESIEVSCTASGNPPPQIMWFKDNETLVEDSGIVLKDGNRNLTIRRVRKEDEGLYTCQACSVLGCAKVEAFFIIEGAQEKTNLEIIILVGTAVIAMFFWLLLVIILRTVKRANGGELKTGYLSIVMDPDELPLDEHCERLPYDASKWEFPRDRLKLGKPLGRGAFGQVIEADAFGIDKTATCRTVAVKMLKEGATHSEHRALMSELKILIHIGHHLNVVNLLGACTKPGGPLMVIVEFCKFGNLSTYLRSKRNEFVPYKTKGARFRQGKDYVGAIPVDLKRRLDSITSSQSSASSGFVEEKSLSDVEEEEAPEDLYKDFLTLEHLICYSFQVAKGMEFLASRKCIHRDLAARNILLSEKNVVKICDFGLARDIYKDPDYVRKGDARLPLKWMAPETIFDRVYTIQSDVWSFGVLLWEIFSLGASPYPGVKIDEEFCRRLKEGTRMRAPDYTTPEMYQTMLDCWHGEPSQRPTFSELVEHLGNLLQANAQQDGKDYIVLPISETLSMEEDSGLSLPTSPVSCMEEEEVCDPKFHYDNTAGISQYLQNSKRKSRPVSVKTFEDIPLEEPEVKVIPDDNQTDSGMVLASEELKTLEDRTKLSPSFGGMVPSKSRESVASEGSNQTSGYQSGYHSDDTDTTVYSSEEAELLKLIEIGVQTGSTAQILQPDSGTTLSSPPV
Sequence of Epithelial discoidin domain-containing receptor 1 (Q08345 whole entry, the tested form may be a part): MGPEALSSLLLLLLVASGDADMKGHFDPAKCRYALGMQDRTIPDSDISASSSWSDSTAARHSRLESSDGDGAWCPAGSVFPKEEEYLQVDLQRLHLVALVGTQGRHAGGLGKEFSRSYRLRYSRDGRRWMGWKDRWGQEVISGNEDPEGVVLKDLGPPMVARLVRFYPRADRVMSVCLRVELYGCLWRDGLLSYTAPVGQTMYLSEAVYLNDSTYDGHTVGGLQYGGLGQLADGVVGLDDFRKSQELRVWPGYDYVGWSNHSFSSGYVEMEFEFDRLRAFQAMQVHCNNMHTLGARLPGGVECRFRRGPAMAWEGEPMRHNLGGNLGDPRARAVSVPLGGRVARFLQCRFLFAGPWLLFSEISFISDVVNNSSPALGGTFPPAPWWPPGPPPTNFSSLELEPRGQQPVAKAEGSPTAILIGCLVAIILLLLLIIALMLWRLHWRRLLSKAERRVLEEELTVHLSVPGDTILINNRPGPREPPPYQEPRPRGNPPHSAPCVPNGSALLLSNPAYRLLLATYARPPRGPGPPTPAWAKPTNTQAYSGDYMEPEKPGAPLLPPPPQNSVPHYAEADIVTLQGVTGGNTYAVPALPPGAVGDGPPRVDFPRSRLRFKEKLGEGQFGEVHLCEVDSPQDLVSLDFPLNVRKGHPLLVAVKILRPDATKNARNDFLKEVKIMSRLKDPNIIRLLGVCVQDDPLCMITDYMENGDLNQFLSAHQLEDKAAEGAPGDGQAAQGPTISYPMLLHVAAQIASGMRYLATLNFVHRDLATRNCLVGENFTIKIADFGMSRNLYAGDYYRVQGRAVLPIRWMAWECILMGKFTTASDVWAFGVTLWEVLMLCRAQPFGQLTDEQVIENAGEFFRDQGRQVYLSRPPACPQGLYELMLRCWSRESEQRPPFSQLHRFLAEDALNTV

As for `Cc1ccc(C(=O)N2CCC(Oc3cc(NC(=O)c4ccc(CN5CCN(C)CC5)c(C(F)(F)F)c4)ccc3C)CC2)cn1`, the 50% growth inhibitory concentration (GI50) at 72 h in [1] and in data set [7] was above 10 µM each time. For the same molecule, the 50% growth inhibitory concentration (GI50) in data set [2] is 7.34 µM; in [3], 0.658 µM; in [5] it was 0.02 µM; in data set [6], 8.49 µM; in data set [8], 0.095 µM; in data set [9] it was 6.08 µM. Besides, the 50% growth inhibitory concentration (GI50) in data set [10] turned out to be 0.035 µM; in data set [11], 8.14 µM; in data set [12] it was 0.023 µM; in [14] it was 3.47 µM; in data set [15] it was 5.73 µM; in data set [16] it was 3.96 µM. In addition, in data set [4], the Activity amounted to 0.35%. In addition, the inhibition in vivo at 100 mg/kg in data set [13] amounted to 66.8%. Besides, the AUC(0-t) in data set [17] came out at 510 ng·h/mL.

For the molecule `Cc1ccc(NC(=O)c2ccc(CN3CCN(C)CC3)cc2)cc1Nc1nccc(-c2cccnc2)n1` [IMATINIB], the 50% growth inhibitory concentration (GI50) at 72 h in data set [1] and in [7] was above 10 µM each time. The GI50 in data set [2] is above 10 µM; in data set [3], above 10 µM; in [6] it was above 10 µM; in data set [8] it was 0.014 µM; in data set [9], above 10 µM; in [10], above 10 µM. The concentration for 50% growth inhibition (GI50) in data set [11] is above 10 µM; in data set [12], 0.008 µM; in data set [14], above 10 µM; in [15], above 10 µM; in data set [16], above 10 µM. In data set [18], the outcome was Active. In addition, the inhibition in vivo at 100 mg/kg in data set [13] was 31.9%.
